{
  "source": "ChEMBL document CHEMBL4834403",
  "about": "“Design and Synthesis of Novel Epigenetic Inhibitors Targeting Histone Deacetylases, DNA Methyltransferase 1, and Lysine Methyltransferase G9a with In Vivo Efficacy in Multiple Myeloma” (J Med Chem, 2021)",
  "key": {"[1]": {"test_system": "MM1.S", "assay": "Induction of DNA hypomethylation in human MM1.S cells assessed as CPG hypomethylation at position 3 at 2 uM measured after 5 days relative to control", "assay_type": "cell-based", "settings": "time 5.0 day", "outline": "(§1)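 MM1.S cells dosed every day for 5 days at 2 μM or 10 nM. DNA methylation at CpGs of the POU4F2 promoter read by pyrosequencing; run in duplicate.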"}, "[2]": {"assay": "Toxicity in mouse assessed as mouse death at 10 mg/kg, ip after 10 mins", "assay_type": "organism-based", "settings": "in vivo", "outline": "(§2)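 Observation made during a preliminary pharmacokinetic study with i.p. dosing, n = 5 mice per dose level, with blood extraction after administration.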"}, "[3]": {"assay": "Toxicity in mouse assessed as mouse death at 5 mg/kg, ip after 15 mins", "assay_type": "organism-based", "settings": "in vivo, 0.25 h", "outline": "as §2"}, "[4]": {"assay": "Permeability of the compound in PBS/EtOH buffer (70:30) incubated for 18 hrs by UV plate reader based PAMPA assay", "assay_type": "ADME", "settings": "read-out: permeability"}, "[5]": {"test_system": "MM1.S", "assay": "Induction of DNA hypomethylation in human MM1.S cells assessed as CPG hypomethylation at position 5 at 10 nM measured after 5 days relative to control", "assay_type": "cell-based", "settings": "time 5.0 day", "outline": "as §1"}, "[6]": {"molecular_target": "T1, CYP1A2 (Homo sapiens, UniProt P05177)", "T1 sequence (P05177 whole entry)": "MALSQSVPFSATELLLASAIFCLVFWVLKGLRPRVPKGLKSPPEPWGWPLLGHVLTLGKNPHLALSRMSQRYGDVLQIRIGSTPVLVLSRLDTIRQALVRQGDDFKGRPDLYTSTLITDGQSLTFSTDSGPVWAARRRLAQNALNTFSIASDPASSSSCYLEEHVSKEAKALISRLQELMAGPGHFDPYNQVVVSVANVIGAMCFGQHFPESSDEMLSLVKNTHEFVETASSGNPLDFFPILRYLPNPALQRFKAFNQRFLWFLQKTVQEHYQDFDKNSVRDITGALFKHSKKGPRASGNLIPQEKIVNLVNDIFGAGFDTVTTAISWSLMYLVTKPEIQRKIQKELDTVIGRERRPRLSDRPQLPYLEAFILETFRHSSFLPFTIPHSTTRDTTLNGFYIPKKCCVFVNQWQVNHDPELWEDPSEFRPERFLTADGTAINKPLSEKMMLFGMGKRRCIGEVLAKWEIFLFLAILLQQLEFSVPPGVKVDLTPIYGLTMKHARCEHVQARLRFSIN", "assay": "Inhibition of CYP1A2 in human liver microsomes at 10 uM incubated for 10 mins in presence of NADPH by LC-MS/MS analysis relative to control", "assay_type": "ADME"}, "[7]": {"molecular_target": "CYP2C9 (Homo sapiens, UniProt P11712)", "sequence (P11712 whole entry)": "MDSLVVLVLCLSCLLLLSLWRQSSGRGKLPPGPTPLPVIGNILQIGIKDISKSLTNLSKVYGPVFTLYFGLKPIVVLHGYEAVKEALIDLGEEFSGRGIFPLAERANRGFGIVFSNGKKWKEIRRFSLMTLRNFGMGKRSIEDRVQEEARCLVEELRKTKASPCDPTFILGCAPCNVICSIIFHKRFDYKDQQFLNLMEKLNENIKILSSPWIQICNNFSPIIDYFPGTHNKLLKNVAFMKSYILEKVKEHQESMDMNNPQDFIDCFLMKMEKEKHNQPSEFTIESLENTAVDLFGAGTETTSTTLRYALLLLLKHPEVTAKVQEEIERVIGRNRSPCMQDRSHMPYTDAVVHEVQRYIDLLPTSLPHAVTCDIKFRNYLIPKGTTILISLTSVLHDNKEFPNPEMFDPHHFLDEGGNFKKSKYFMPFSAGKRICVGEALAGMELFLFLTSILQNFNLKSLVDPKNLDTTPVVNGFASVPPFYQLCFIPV", "assay": "Inhibition of CYP2C9 in human liver microsomes at 10 uM incubated for 10 mins in presence of NADPH by LC-MS/MS analysis relative to control", "assay_type": "ADME"}, "[8]": {"molecular_target": "CYP3A4 (Homo sapiens, UniProt P08684)", "sequence (P08684 whole entry)": "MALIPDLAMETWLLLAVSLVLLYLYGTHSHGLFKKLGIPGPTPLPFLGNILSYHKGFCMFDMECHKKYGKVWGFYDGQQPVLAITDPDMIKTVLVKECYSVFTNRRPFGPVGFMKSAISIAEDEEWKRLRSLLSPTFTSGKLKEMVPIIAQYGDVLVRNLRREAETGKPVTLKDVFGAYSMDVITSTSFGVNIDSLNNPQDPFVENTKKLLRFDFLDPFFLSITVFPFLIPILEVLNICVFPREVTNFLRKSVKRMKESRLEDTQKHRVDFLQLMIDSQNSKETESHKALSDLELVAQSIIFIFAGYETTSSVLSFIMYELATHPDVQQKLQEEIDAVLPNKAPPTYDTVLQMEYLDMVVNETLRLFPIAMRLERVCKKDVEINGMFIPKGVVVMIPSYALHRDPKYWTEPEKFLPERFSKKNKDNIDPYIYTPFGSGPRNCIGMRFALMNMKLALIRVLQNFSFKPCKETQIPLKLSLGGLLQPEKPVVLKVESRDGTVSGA", "assay": "Inhibition of CYP3A4 in human liver microsomes at 10 uM incubated for 10 mins in presence of NADPH by LC-MS/MS analysis relative to control", "assay_type": "ADME"}, "[9]": {"assay": "Stability of the compound in human pooled hepatocytes assessed as parent compound remaining incubated for 60 mins", "assay_type": "ADME, cell-based, Hepatocyte", "settings": "read-out: Stabilty"}, "[10]": {"assay": "Intrinsic clearance in mouse pooled hepatocytes", "assay_type": "ADME, cell-based, Hepatocyte", "settings": "read-out: CLH"}, "[11]": {"assay": "Half life in BALB/c RAG2-/- gammaC-/- mouse at 10 mg/kg, ip measured up to 24 hrs by UPLC-triple quadrupole MS analysis", "assay_type": "ADME, organism-based", "settings": "in vivo"}, "[12]": {"assay": "Apparent oral clearance in BALB/c RAG2-/- gammaC-/- mouse at 10 mg/kg, ip measured up to 24 hrs by UPLC-triple quadrupole MS analysis", "assay_type": "ADME, organism-based", "settings": "in vivo"}, "[13]": {"assay": "Apparent volume of distribution during terminal phase in BALB/c RAG2-/- gammaC-/- mouse at 10 mg/kg, ip measured up to 24 hrs by UPLC-triple quadrupole MS analysis", "assay_type": "ADME, organism-based", "settings": "in vivo, read-out: Vz/F"}, "[14]": {"assay": "Half life in BALB/c RAG2-/- gammaC-/- mouse at 10 mg/kg, ip using 80% saline 10% Tween20 and 10% DMSO formulation measured up to 24 hrs by UPLC-triple quadrupole MS analysis", "assay_type": "ADME, organism-based", "settings": "in vivo"}, "[15]": {"assay": "Apparent oral clearance in BALB/c RAG2-/- gammaC-/- mouse at 10 mg/kg, ip using 80% saline 10% Tween20 and 10% DMSO formulation measured up to 24 hrs by UPLC-triple quadrupole MS analysis", "assay_type": "ADME, organism-based", "settings": "in vivo"}, "[16]": {"assay": "Apparent volume of distribution during terminal phase in BALB/c RAG2-/- gammaC-/- mouse at 10 mg/kg, ip using 80% saline 10% Tween20 and 10% DMSO formulation measured up to 24 hrs by UPLC-triple quadrupole MS analysis", "assay_type": "ADME, organism-based", "settings": "in vivo, read-out: Vz/F"}, "[17]": {"test_system": "MM1.S", "assay": "Antitumor activity against human MM1.S cells xenografted in BALB/c RAG2-/- gammaC-/- mouse assessed as reduction in tumor volume at 10 mg/kg, ip administered for 5 consecutive days followed by 2 days rest and measured after 35 days (reference value: 3836 +/- 1696 mm3)", "assay_type": "functional", "settings": "time 35 day"}, "[18]": {"assay": "Toxicity in BALB/c RAG2-/- gammaC-/- mouse xenografted with human MM1.S cells assessed as effect on body weight at 10 mg/kg, ip administered for 5 consecutive days followed by 2 days rest and measured after 35 days", "assay_type": "organism-based", "settings": "in vivo, 840 h, time 35 day"}},
  "data": [
    {"compound": "COc1cc2c(NCC3CCN(c4ncc(C(=O)NO)cn4)CC3)cc(-c3ccc(C)o3)nc2cc1OCCCN1CCCC1", "values": [
      {"measurement": "Activity", "setting": "[1]", "result": 15, "unit": "%"},
      {"measurement": "Activity", "setting": "[2]", "result": "Toxic"},
      {"measurement": "Activity", "setting": "[3]", "result": "Toxic"}
    ]},
    {"compound": "COc1cc2nc(-c3ccc(C)o3)cc(NCC3CCN(c4ncc(C(=O)NO)cn4)CC3)c2cc1OC", "values": [
      {"measurement": "Papp at 18 h", "setting": "[4]", "result": 0.504, "unit": "×10⁻⁶ cm/s"},
      {"measurement": "Activity", "setting": "[5]", "result": 10, "unit": "%"},
      {"measurement": "inhibition at 10 min, 10 µM", "setting": "[6]", "result": 58.8, "unit": "%"},
      {"measurement": "inhibition at 10 min, 10 µM", "setting": "[7]", "result": 0, "unit": "%"},
      {"measurement": "inhibition at 10 min, 10 µM", "setting": "[8]", "result": 50.8, "unit": "%"},
      {"measurement": "remaining at 1 h", "setting": "[9]", "result": 50.8, "unit": "%"},
      {"measurement": "CLint scaled", "setting": "[10]", "result": 411, "unit": "mL/min/kg"},
      {"measurement": "half-life", "setting": "[11]", "result": 3.8, "unit": "h"},
      {"measurement": "CL/F", "setting": "[12]", "result": 13.3, "unit": "mL/min"},
      {"measurement": "Vd/F", "setting": "[13]", "result": 4.6, "unit": "L"},
      {"measurement": "half-life", "setting": "[14]", "result": 8.46, "unit": "h"},
      {"measurement": "CL/F", "setting": "[15]", "result": 8.83, "unit": "mL/min"},
      {"measurement": "Vd/F", "setting": "[16]", "result": 6.56, "unit": "L"},
      {"measurement": "Activity", "setting": "[17]", "result": 1788, "unit": "mm3"},
      {"measurement": "Activity", "setting": "[18]", "result": "Non-Toxic"}
    ]}
  ]
}
